Kir21 inh = inhibitors of mouse Kir2.1 inward-rectifier potassium channel; B-score at 10 µM; 0.85% of 310,000 active; Inward rectifier potassium channel 2 (Mus musculus), P35561; HEK293-Kir2.1, FluxOR thallium flux fluorescence; active compounds read low;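 active = fluorescence ratio B-score at or below minus 3 SD of library scores, with starting-brightness B-score within 2 SD, cut at about -4.2 in these data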;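 note: channel flux triggered by added potassium and thallium sulfate stimulus; B-score of peak minus minimum fluorescence over baseline after thallium stimulus; more negative B-score means stronger Kir2.1 block with less thallium influx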
KCNQ1 pot = potentiators or activators of KCNQ1 channel, primary screen, cell-based, thallium flux, high-throughput | CHO-K1 KCNQ1, thallium flux FluxOR fluorescence; active compounds read high | Potassium voltage-gated channel subfamily KQT member 1 (Homo sapiens), P51787 | 0.35% of 310,000 active | B-score at 10 µM;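 active = fluorescence ratio B-score, a plate-corrected score, at least three library SD, with initial intensity B-score within 5 SD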
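Assay system: CHO-K1 cells stably expressing KCNQ1. Medium: assay buffer for compound exposure, DMSO matched across wells. Timing: 37 °C overnight plating, 90-min dark dye load, 20-min compound pretreatment. Signal: kinetic FluxOR fluorescence, 10 s baseline plus 110 s post-stimulus.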
hERG protect = hERG rescue from dofetilide block, primary screen, cell-based, CHO-hERG, FluxOR thallium flux, dofetilide IC70. activation (rescue from dofetilide block), less the hit threshold, % at 10 µM. AID 1511, 2009. Voltage-gated inwardly rectifying potassium channel KCNH2 (Homo sapiens), Q12809. 0.51% of 310,000 active. dofetilide IC70 present;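 active = activation above the mean of controls blocked by dofetilide plus 5 SD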;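 note: thallium influx through hERG after potassium depolarization seen as dye fluorescence rise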
KCNK3 inh = human KCNK3 channel inhibitors, primary screen, CHO cells, FluxOR thallium flux, B-score | FluxOR fluorescence; active compounds read low | B-score at 10 µM | Potassium channel subfamily K member 3 (Homo sapiens), O14649 | 0.84% of 340,000 active;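 active = B-score under library mean minus 4 SD, starting fluorescence ratio at most library mean plus 5 SD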;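 note: more negative B-score means stronger inhibition of thallium flux through KCNK3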
Target sequence (O14649 whole entry, looked up): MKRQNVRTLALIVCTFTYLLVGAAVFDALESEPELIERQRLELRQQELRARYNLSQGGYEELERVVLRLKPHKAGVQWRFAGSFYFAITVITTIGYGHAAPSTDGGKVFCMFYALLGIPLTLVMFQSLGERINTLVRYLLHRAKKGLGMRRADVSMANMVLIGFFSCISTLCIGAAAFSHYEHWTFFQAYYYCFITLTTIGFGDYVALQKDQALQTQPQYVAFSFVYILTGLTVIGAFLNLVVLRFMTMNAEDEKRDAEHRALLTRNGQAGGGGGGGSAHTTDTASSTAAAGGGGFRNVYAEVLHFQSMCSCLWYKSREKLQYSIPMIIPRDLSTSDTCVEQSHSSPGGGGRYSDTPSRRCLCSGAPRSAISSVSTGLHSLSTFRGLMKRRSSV
KCNK9 inh = KCNK9 potassium channel inhibitors, primary screen, HEK293 cells, thallium flux. Potassium channel subfamily K member 9 (Homo sapiens), Q9NPC2. FluxOR thallium flux fluorescence; active compounds read low. 1.2% of 310,000 active. B-score at 10 µM;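 active = ratio B-score over 3 SD below the library mean, with starting fluorescence within 5 SD of its mean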;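 note: negative B-score means less thallium flux so channel inhibition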
KCNQ1 block = inhibitors of human KCNQ1 channel, primary screen, cell-based, thallium flux, high-throughput; Potassium voltage-gated channel subfamily KQT member 1 (Homo sapiens), P51787; CHO-K1 KCNQ1, FluxOR thallium flux fluorescence; active compounds read high; B-score at 10 µM; 1.3% of 310,000 active; AID 2642, 2010;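 active = compounds whose thallium flux B-score, printed positive for inhibition, exceeds three library SD while starting fluorescence stays within three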;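 note: channel opened by potassium depolarization with thallium stimulus after 20 min compound exposure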
KCNK3 inh conf = retest of human KCNK3 channel inhibitors, confirmation, CHO cells, FluxOR thallium flux, triplicate; shares compounds with KCNK3 inh; FluxOR fluorescence; 0% buffer, 100% carvedilol maximal block; ratio percent of control, % at 10 µM; 99% of 2,400 active; AID 651638, 2012;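 active = ratio percent of control, averaged over triplicates, above buffer control mean plus 5 SD, cut at about 64% in these data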;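 note: ratio is the fluorescence rise from min to max over baseline after thallium stimulus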
KCNK3 uninduced = thallium flux inhibition in non-induced cells, primary screen, counter-screen for KCNK3 inhibitor project, cell-based, non-induced KCNK3 line, FluxOR thallium, triplicate. shares compounds with KCNK3 inh. non-induced KCNK3 parental cells; active compounds read low. thallium flux ratio (lower = more inhibition) at 10 µM. 40% of 2,400 active;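 active = thallium flux ratio, averaged over three wells, more than 5 SD below the buffer control mean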;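 note: host cells are CHO cells without KCNK3 induction; ratio is peak minus trough fluorescence over baseline then normalized to buffer controls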
* hit, by the source's call; i = inactive; nt = no result shown. Hits are enriched below; roughly 3.8% of the tested compounds scored in any of these assays.

SMILES	Kir21 inh	KCNQ1 pot	hERG protect	KCNK3 inh	KCNK9 inh	KCNQ1 block	KCNK3 inh conf	KCNK3 uninduced
Cc1nc(SCc2ccccc2C#N)n[nH]1	0.41	i	-6	i	i	i	nt	nt
COc1ccc(Cl)cc1NC(=O)CN(C)C(=O)c1cc2c(s1)CCC(C)C2 (stereo not drawn)	0.8	i	-11	-8.8*	i	i	107*	i
COc1ccc(C(NCC(=O)NC(C)c2ccc(Cl)cc2)c2ccccc2)cc1 (stereo not drawn)	0.01	i	-1	-9.5*	i	i	126*	0.12*
CCOc1ccccc1NC(=O)Nc1ccc2c(c1)OCO2	-0.25	i	-2	i	i	i	nt	nt
O=S(=O)(NCc1cccnc1)c1ccc(Cl)c2ccccc12	-4.1	i	-4	i	i	i	nt	nt
Cc1noc(C)c1COc1ccccc1C(=O)NNC(=O)c1ccccc1F	nt	nt	nt	i	nt	nt	nt	nt
Cc1cccc(NC(=O)CCCC(=O)OC(C)C(=O)c2ccccc2)c1 (stereo not drawn)	-0.73	i	-5	i	i	i	nt	nt
CCn1c(NCc2cc(Br)ccc2NS(=O)(=O)c2ccc(C)cc2)nc2ccccc21	-0.49	i	-9	-11*	i	6*	120*	i
CCCCn1c(N)c(N(CCC)C(=O)C2CCCC2)c(=O)[nH]c1=O	nt	nt	nt	i	nt	nt	nt	nt
CN(C)c1ccc(/C=N/N2CCN(Cc3ccccc3Cl)CC2)cc1	0.02	i	-4	i	i	i	nt	nt
Cc1cccc(OCCCSc2nc3ccccc3[nH]2)c1	-3.1	i	-18	-8.9*	i	i	126*	0.12*
O=C(NCc1cccc(C(F)(F)F)c1)c1ccc(=O)[nH]c1	1	i	-10	i	i	i	nt	nt
O=C(OCCNc1nc(-c2ccccc2)nc2ccccc12)c1ccncc1	-0.82	i	-8	i	-7.3*	i	124*	0.16*
CCn1c(=O)c2ccccc2n(Cc2ccccc2C)c1=O	-0.14	i	-9	i	i	i	nt	nt
CCOC(=O)c1ccc(NC(=O)CSCc2ccco2)cc1	-1.6	i	-22	-9.2*	i	i	91*	i
O=C(C1CCCN(S(=O)(=O)c2cccc3nsnc23)C1)N1CC=C(c2ccccc2)CC1 (stereo not drawn)	nt	nt	nt	-15*	nt	nt	115*	i
C=CCn1c(COc2ccc(Cl)cc2)nnc1SCC(=O)N/N=C/c1cccc(O)c1	1.1	i	-9	i	i	i	nt	nt
Cc1cc(C)n2cc(CSCc3ccco3)nc2n1	-0.17	i	-3	-17*	i	i	78*	i
O=C(Cc1ccccc1F)Nc1ccccc1N1CCCC1	-4.1	i	-9	-9.1*	i	i	89*	i
O=C(C1CCN(CCc2ccccc2)CC1)N1CCOCC1	nt	nt	nt	i	nt	nt	nt	nt
CN(Cc1ccccc1F)C(=O)COc1ccc(C(=O)c2ccccc2)cc1	-2	i	-11	-12*	-7.7*	i	119*	i
Cc1nn(CC(=O)NC2(C#N)CCCCC2)c(C)c1[N+](=O)[O-]	nt	nt	nt	i	nt	nt	nt	nt
O=C(NCCCSc1ccccc1)c1cc(Br)ccc1O	-0.73	i	-15	-8.8*	i	i	151*	0.12*
CCCCCCCCCCCNC(=O)c1ccoc1C	0.01	i	-12	-8.9*	i	i	96*	i
CCC(C)c1ccc(NC(=O)Nc2cccnc2)cc1 (stereo not drawn)	-1.8	i	-16	-9.7*	i	i	119*	0.15*
SMILES	Kir21 inh	KCNQ1 pot	hERG protect	KCNK3 inh	KCNK9 inh	KCNQ1 block	KCNK3 inh conf	KCNK3 uninduced
C=C1CC(Cn2cc(Br)c(=O)[nH]c2=O)(c2ccc(-c3ccccc3)cc2)OC1=O (stereo not drawn)	nt	nt	nt	i	nt	nt	nt	nt
Cc1ccc(NC(=O)/C=C/c2ccco2)cc1S(=O)(=O)N1CCCCCC1	-0.02	i	-6	-9.4*	i	i	124*	0.12*
O=C(CCN1c2ccccc2Sc2ccccc21)OCc1nnc(-c2ccccc2)o1	-1.4	i	-6	-9.5*	i	i	73*	i
CCCCCCC(=O)NNC(=O)c1c(O)c2ccccc2n(CCC)c1=O	-1.5	i	-5	i	i	i	nt	nt
C=CCc1cc(C)ccc1OCCCC(C(=O)OCC)C(=O)OCC	-1.2	i	-9	-12*	i	i	101*	i
CC(C)(C)NC(=O)CCN(/N=C/c1ccccc1O)C1=NS(=O)(=O)c2ccccc21	-2.6	i	-6	i	i	i	nt	nt
Cc1ccc(S(=O)(=O)N(C)c2ccc3ccccc3c2)cc1	-0.46	i	-38	-9.4*	i	i	122*	0.13*
O=C(c1ccc(-c2ccccc2)cc1)C1CCCN(Cc2ccncc2)C1 (stereo not drawn)	0.02	i	-24	-10*	i	i	129*	i
CCOC(=O)c1c(C)oc2c1cc(O)c1ccccc12	-1.4	i	-1	i	i	i	nt	nt
O=[N+]([O-])c1c(NCCO)cc(N2CCCCCC2)c2nonc12	0.19	i	-6	i	i	i	nt	nt
c1ccc(-c2nc(-c3cccs3)[nH]c2-c2ccccc2)cc1	1.2	i	-4	i	i	i	nt	nt
COc1ccc(CNc2nc(-c3ccccc3)nc3ccccc23)cc1OC	0.65	i	-6	-17*	i	i	114*	0.14*
O=C(Nc1cccc(O)c1)c1cccc(NC(=O)c2cccs2)c1	-0.45	i	-25	-13*	-8*	i	110*	i
Cc1ccc(OCCOC(=O)c2c(-c3ccccc3)noc2C)cc1	-0.25	i	-10	-8.8*	-6.7*	i	101*	i
